Tests used:
Human orthopneumovirus [1] = assay: Antiviral activity against Respiratory syncytial virus A strain Long infected in Hep2 cells assessed as reduction in virus-induced cytopathic effect after 5 days by microscopic analysis; assay type: functional, organism-based; conditions: HEp-2, 120 h
How it was run: (§1)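 HEp-2 cells seeded 5×10^3/well in DMEM with 2% heat-inactivated FBS and 1% NEAA, 37°C, 5% CO₂; next day medium replaced with 1:2 serial dilutions of compound (eight concentrations, 0.7-100 μM) and infected with RSV-A Long or RSV-B Wash at moi 0.01 CCID₅₀/cell. CPE scored microscopically (0–5) at day 5; EC₅₀ by logarithmic interpolation as 50% protection; mean of ≥2 independent experiments.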

[2] = Cytotoxicity against human Hep2 cells assessed as reduction in cell viability measured after 5 days by MTS assay; assay type: cell-based; conditions: HEp-2 cells
How it was run: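 Uninfected HEp-2 cultures set up as for the antiviral assay (5×10^3 cells/well, DMEM with 2% FBS and 1% NEAA, 37°C, 5% CO₂) and treated with serial 1:2 compound dilutions; metabolic activity quantified at day 5 by MTS readout to give CC₅₀; mean of ≥2 independent experiments.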

Human orthopneumovirus [3] = assay: Antiviral activity against Respiratory syncytial virus B infected in Hep2 cells assessed as reduction in virus-induced cytopathic effect after 5 days by microscopic analysis; assay type: functional, organism-based; conditions: HEp-2, 120 h; how it was run: as §1

Row | Structure (SMILES) | EC50 (Human orthopneumovirus [1]) [µM] | CC50 at 120 h [2] [µM] | EC50 (Human orthopneumovirus [3]) [µM]
1 | S=C(SCc1nc2ccccc2s1)N1CCN(c2ccccc2)CC1 | 4.4 | > 100 | 1.3
2 | O=S(=O)(c1ccccc1)N1CCN(C(=S)SCc2nc3ccccc3s2)CC1 | 35.3 | > 100 | 12.5
3 | FC(F)(F)c1ccc(CN2CCN(C(=S)SCc3nc4ccccc4s3)CC2)cc1 | 3.31 | > 100 | –
4 | Cc1ccccc1CN1CCN(C(=S)SCc2nc3ccccc3s2)CC1 | 10.4 | > 100 | 20.6
5 | CC(C)(C)c1ccc(CN2CCN(C(=S)SCc3nc4ccccc4s3)CC2)cc1 | – | 71.7 | 2.2
6 | COc1ccc(CN2CCN(C(=S)SCc3nc4ccccc4s3)CC2)cc1 | – | > 100 | 3
7 | O=C(c1ccccc1)N1CCN(C(=S)SCc2nc3ccccc3s2)CC1 | 44.1 | 45 | 24.8
8 | Cc1ccc(CN2CCN(C(=S)SCc3nc4ccccc4s3)CC2)cc1 | – | > 100 | 1.32
9 | S=C(SCc1nc2ccccc2s1)N1CCN(CCc2ccccc2)CC1 | 7.7 | > 100 | –
10 | Cc1ccc(CN2CCN(C(=S)SCc3nc4ccccc4s3)CC2)c(C)c1 | 4.97 | > 100 | –
11 | Cc1cccc(CN2CCN(C(=S)SCc3nc4ccccc4s3)CC2)c1 | 11.8 | > 100 | 3
12 | S=C(SCc1nc2ccccc2s1)N1CCN(Cc2ccccc2)CC1 | 8.3 | > 100 | 3.9
13 | Fc1ccc(CN2CCN(C(=S)SCc3nc4ccccc4s3)CC2)cc1 | 4.4 | > 100 | 2.5
14 | COC(=O)c1ccc(CN2CCN(C(=S)SCc3nc4ccccc4s3)CC2)cc1 | 14.8 | > 100 | 3.9
15 | CCOC(=O)c1ccc(CN2CCN(C(=S)SCc3nc4ccccc4s3)CC2)cc1 | 40.8 | > 100 | 4
16 | Cc1cc(C)c(CN2CCN(C(=S)SCc3nc4ccccc4s3)CC2)c(C)c1 | 42.2 | > 100 | 20.6
17 | Nc1ccn([C@@H]2O[C@@](CO)(CCl)[C@@H](O)[C@H]2F)c(=O)n1 [ALS-8112] | 2.6 | > 100 | 2.6
18 | FC(F)(F)c1cccc(CN2CCN(C(=S)SCc3nc4ccccc4s3)CC2)c1 | 3.3 | > 100 | 3.8

Source: ChEMBL document CHEMBL4627325, “Rational modifications, synthesis and biological evaluation of new potential antivirals for RSV designed to target the M2-1 protein” (Bioorg Med Chem, 2020)
